Measurements: paper PMC7266109 (Drug Design, Development and Therapy, 2020)
Where two headings read alike, the source gives them in different places.

Assay type: in vitro ADME, rat
How it was run: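 Spiked rat plasma held under storage and analysis conditions, then quantified by UPLC-MS/MS. Work-up: IS (working solution 100 ng/mL) added, protein precipitation with acetonitrile (3 volumes), vortex 1 min, centrifugation 13,000 g for 10 min at 4°C, supernatant injected. Separation: BEH C18 column at 40°C, acetonitrile/0.1% formic acid gradient at 0.40 mL/min, 3.0 min run.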

Measured: Stability in rat plasma samples

CCc1nc(C(N)=O)c(Nc2ccc(N3CCC(N4CCN(C)CC4)CC3)c(OC)c2)nc1NC1CCOCC1 [Gilteritinib]
stable: at room temperature for at least 24 h | at −20°C for at least 31 days | in the auto-sampler (10°C) for at least four hours | three complete freeze (−20°C)/thaw (RT) cycles
